Test results reported in article PMC3156442 (Molecular bioSystems, 2010).

Columns and labels:
Jurkat cells [1] = experiment: LDH release cytotoxicity; format: cell-based, human; details: 10 μM, 37 °C; for Cytotoxicity by LDH release (in words): 10 min or 60 min
Summary of the method: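 Jurkat cells exposed to 10 μM lipopeptide at 37 °C for 10 or 60 min, then the plate was centrifuged at 250 × g for 4 min. Released LDH in the supernatant was read using tetrazolium substrate (RT, 30 min, dark) at 490 nm. Controls were spontaneous release, lysis-solution maximum, volume correction and medium background. % cytotoxicity = (experimental − spontaneous)/(maximum − spontaneous) × 100. Triplicate.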

Jurkat cells [2] = experiment: Cellular uptake of FITC-labelled LPs by flow cytometry; format: cell-based, human; details: 10 μM, 10 min, 37 °C

Row | Compound | Cytotoxicity by LDH release (in words) (Jurkat cells [1]) | Signal intensity relative to C14R11 (C14R11 set as 1) (Jurkat cells [2]) [fold] | Cytotoxicity (LDH release, % of maximum) (Jurkat cells [1]; 60 min, triplicate, mean ± SD) [%]
1 | CCCCCCCCCCCC(=O)NCCC(=O)N[C@@H](CCCNC(=N)N)C(=O)N[C@@H](CCCNC(=N)N)C(=O)N[C@@H](CCCNC(=N)N)C(=O)N[C@@H](CCCNC(=N)N)C(=O)N[C@@H](CCCNC(=N)N)C(=O)N[C@@H](CCCNC(=N)N)C(=O)N[C@@H](CCCNC(=N)N)C(=O)N[C@@H](CCCCNC(=S)Nc1ccc2c(c1)C(=O)OC21c2ccc(O)cc2Oc2cc(O)ccc21)C(N)=O [C12R7] | didn’t exhibit any significant toxicity |  | 
2 | CCCCCCCCCCCCCC(=O)NCCC(=O)N[C@@H](CCCNC(=N)N)C(=O)N[C@@H](CCCNC(=N)N)C(=O)N[C@@H](CCCNC(=N)N)C(=O)N[C@@H](CCCNC(=N)N)C(=O)N[C@@H](CCCNC(=N)N)C(=O)N[C@@H](CCCNC(=N)N)C(=O)N[C@@H](CCCNC(=N)N)C(=O)N[C@@H](CCCCNC(=S)Nc1ccc2c(c1)C(=O)OC21c2ccc(O)cc2Oc2cc(O)ccc21)C(N)=O [C14R7] | didn’t exhibit any significant toxicity |  | 
3 | CCCCCCCCCCCCCC(=O)NCCC(=O)N[C@H](CCCNC(=N)N)C(=O)N[C@H](CCCNC(=N)N)C(=O)N[C@H](CCCNC(=N)N)C(=O)N[C@H](CCCNC(=N)N)C(=O)N[C@H](CCCNC(=N)N)C(=O)N[C@H](CCCNC(=N)N)C(=O)N[C@H](CCCNC(=N)N)C(=O)N[C@H](CCCNC(=N)N)C(=O)N[C@H](CCCNC(=N)N)C(=O)N[C@H](CCCNC(=N)N)C(=O)N[C@H](CCCNC(=N)N)C(=O)N[C@@H](CCCCNC(=S)Nc1ccc2c(c1)C(=O)OC21c2ccc(O)cc2Oc2cc(O)ccc21)C(N)=O [C14dR11] |  | 5 | 5.97 ± 0.9
4 | CCCCCCCCCCCCCCCC(=O)NCCC(=O)N[C@@H](CCCNC(=N)N)C(=O)N[C@@H](CCCNC(=N)N)C(=O)N[C@@H](CCCNC(=N)N)C(=O)N[C@@H](CCCNC(=N)N)C(=O)N[C@@H](CCCNC(=N)N)C(=O)N[C@@H](CCCNC(=N)N)C(=O)N[C@@H](CCCNC(=N)N)C(=O)N[C@@H](CCCCNC(=S)Nc1ccc2c(c1)C(=O)OC21c2ccc(O)cc2Oc2cc(O)ccc21)C(N)=O [C16R7] | didn’t exhibit any significant toxicity |  | 
